{
  "source": "ChEMBL document CHEMBL1143843",
  "about": "“Antiviral and cellular metabolism interactions between Dexelvucitabine and lamivudine” (Antimicrob Agents Chemother, 2007)",
  "key": {"[1]": {"test_system": "Human immunodeficiency virus 1", "assay": "Antiviral activity against HIV1 LAI in human PBM cells", "format": "functional, organism-based", "settings": "Human immunodeficiency virus 1, LAI, PBMC", "procedure,_shortened": "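HIV-1 LAI added to PHA-stimulated (3-day) primary human PBM cells 1 h before drugs; medium with recombinant IL-2 (26.5 units/ml); drugs alone or combined at fixed ratios (10:1, 3:1, 25:1, 100:1); 5 days culture; supernatant virus pelleted by centrifugation, RT activity measured radiometrically; combination index with confidence intervals by computer algorithm.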"}, "CCRF-CEM [2]": {"test_system": "CCRF-CEM", "assay": "Reduction in [3H]dexelvucitabine triphosphate in human CEM cells per 10^6 cells at 33.3 uM", "format": "functional", "procedure,_shortened": "(§1)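 CEM or PHA-stimulated primary human PBM cells (2 x 10^6 per point) given 10 µM [3H]DFC plus unlabeled 3TC at 1, 33.3 or 100 µM for 4 h, in triplicate; 60% methanol extracts resolved by ion-pairing reverse-phase C18 HPLC; metabolites (TP, DP-choline) quantified by scintillation counting as pmol/10^6 cells.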"}, "CCRF-CEM [3]": {"test_system": "CCRF-CEM", "assay": "Reduction in [3H]dexelvucitabine triphosphate in human CEM cells per 10^6 cells at 100 uM", "format": "functional", "procedure,_shortened": "as §1"}, "CCRF-CEM [4]": {"test_system": "CCRF-CEM", "assay": "(§2) Reduction in dexelvucitabine diphosphate choline level in human CEM cells at 1 uM", "format": "functional", "set-up": "scale not given: the % may be the effect or the level left", "procedure,_shortened": "as §1"}, "CCRF-CEM [5]": {"test_system": "CCRF-CEM", "assay": "Reduction in dexelvucitabine diphosphate choline level in human CEM cells at 33.3 uM", "format": "functional", "set-up": "scale not given: the % may be the effect or the level left", "procedure,_shortened": "as §1"}, "CCRF-CEM [6]": {"test_system": "CCRF-CEM", "assay": "Reduction in dexelvucitabine diphosphate choline level in human CEM cells at 100 uM", "format": "functional", "set-up": "scale not given: the % may be the effect or the level left", "procedure,_shortened": "as §1"}, "PBMC [7]": {"test_system": "PBMC", "assay": "Reduction in dexelvucitabine diphosphate choline level in human PBMC at 33.3 uM", "format": "functional", "set-up": "scale not given: the % may be the effect or the level left", "procedure,_shortened": "as §1"}, "PBMC [8]": {"test_system": "PBMC", "assay": "Reduction in dexelvucitabine diphosphate choline level in human PBMC at 100 uM", "format": "functional", "set-up": "scale not given: the % may be the effect or the level left", "procedure,_shortened": "as §1"}, "CCRF-CEM [9]": {"test_system": "CCRF-CEM", "assay": "as §2", "format": "functional", "set-up": "scale not given: the % may be the effect or the level left", "procedure,_shortened": "as §1", "remark": "listed apart in the source"}, "PBMC [10]": {"test_system": "PBMC", "assay": "Reduction in dexelvucitabine diphosphate choline level in human PBMC at 1 uM", "format": "functional", "set-up": "scale not given: the % may be the effect or the level left", "procedure,_shortened": "as §1"}, "PBMC [11]": {"test_system": "PBMC", "assay": "Reduction in dexelvucitabine diphosphate choline level in PHA-stimulated human PBMC at 1 uM", "format": "functional, cell-based", "procedure,_shortened": "(§3)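 Competition assay in triplicate in CEM and PHA-stimulated PBM cells (2 x 10^6 per point). Cells received 10 µM [3H]3TC plus unlabeled DFC, or 10 µM [3H]DFC plus unlabeled 3TC, with the unlabeled drug at 1, 33.3 or 100 µM, for 4 h. After cold-PBS washes, 60% methanol extracts were separated by ion-pair reverse-phase HPLC. Labeled metabolites, including TP and DP-choline, were quantified by scintillation counting against radiolabel alone.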"}, "CCRF-CEM [12]": {"test_system": "CCRF-CEM", "assay": "Reduction in [3H]dexelvucitabine triphosphate in human CEM cells at 1 uM", "format": "functional, cell-based", "procedure,_shortened": "as §3"}, "CCRF-CEM [13]": {"test_system": "CCRF-CEM", "assay": "Drug level in human CEM cells per 10^6 cells at 10 uM after 4 hrs", "format": "ADME, cell-based", "procedure,_shortened": "(§4)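 CEM cells or PBM cells stimulated 3 days with PHA, 2 x 10^6 cells per time point, were given 10 µM [3H]DFC or [3H]3TC for 4 h. Cells were washed three times in cold PBS and counted, with viability checked by trypan blue. Metabolites were extracted overnight in 60% methanol and resolved by ion-pair C18 HPLC (ammonium acetate/TBAP pH 7.0, 0–50% methanol), then radioactivity was counted. LOD was about 0.01 pmol/10^6 cells.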"}, "PBMC [14]": {"test_system": "PBMC", "assay": "Drug level in human PBMC per 10^6 cells at 10 uM after 4 hrs", "format": "ADME, cell-based", "procedure,_shortened": "as §4"}, "CCRF-CEM [15]": {"test_system": "CCRF-CEM", "assay": "Reduction of Lamivudine triphosphate level at 100 uM in human CEM cells", "format": "functional", "set-up": "scale not given: the % may be the effect or the level left", "procedure,_shortened": "(§5)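 CEM or PHA-stimulated primary human PBM cells (2 x 10^6 per point) given 10 µM [3H]3TC plus unlabeled competitor at 1, 33.3 or 100 µM for 4 h, in triplicate; cells washed in cold PBS, extracted overnight in 60% methanol; metabolites separated by ion-pairing reverse-phase C18 HPLC (ammonium acetate/TBAP pH 7.0, methanol gradient); radioactivity counted; detection limit about 0.01 pmol/10^6 cells.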"}, "PBMC [16]": {"test_system": "PBMC", "assay": "Reduction of Lamivudine triphosphate level at 100 uM in human PBMC", "format": "functional", "set-up": "scale not given: the % may be the effect or the level left", "procedure,_shortened": "as §5"}, "CCRF-CEM [17]": {"test_system": "CCRF-CEM", "assay": "Reduction in Lamivudine metabolite level in human CEM cells at 1 uM", "format": "functional, cell-based", "procedure,_shortened": "as §3"}, "CCRF-CEM [18]": {"test_system": "CCRF-CEM", "assay": "Reduction in Lamivudine metabolite level in human CEM cells at 33.3 uM", "format": "functional", "set-up": "scale not given: the % may be the effect or the level left", "procedure,_shortened": "as §5"}, "CCRF-CEM [19]": {"test_system": "CCRF-CEM", "assay": "Reduction in Lamivudine metabolite level in human CEM cells at 100 uM", "format": "functional", "set-up": "scale not given: the % may be the effect or the level left", "procedure,_shortened": "as §5"}, "CCRF-CEM [20]": {"test_system": "CCRF-CEM", "assay": "Reduction in Lamivudine diphosphate choline level in human CEM cells", "format": "functional, cell-based", "procedure,_shortened": "as §3"}},
  "note": "pEC50: −log10 of the molar value. Active and inactive are the calls of the source. The rule behind the calls is not given here.",
  "data": [
    {"smiles": "Nc1ccn([C@@H]2CS[C@H](CO)O2)c(=O)n1", "note": "(single isomer, unassigned) [LAMIVUDINE]", "values": [
      {"measurement": "pEC50", "setting": "[1]", "value": 7.59},
      {"measurement": "EC90", "setting": "[1]", "value": 120, "unit": "nM"},
      {"measurement": "Activity", "setting": "CCRF-CEM [2]", "value": 0.67, "unit": "pmol"},
      {"measurement": "Activity", "setting": "CCRF-CEM [3]", "value": 0.41, "unit": "pmol"},
      {"measurement": "Activity", "setting": "CCRF-CEM [4]", "value": 74, "unit": "%"},
      {"measurement": "Activity", "setting": "CCRF-CEM [5]", "value": 83, "unit": "%"},
      {"measurement": "Activity", "setting": "CCRF-CEM [6]", "value": 92, "unit": "%"},
      {"measurement": "Activity", "setting": "PBMC [7]", "value": 83, "unit": "%"},
      {"measurement": "Activity", "setting": "PBMC [8]", "value": 92, "unit": "%"},
      {"measurement": "Activity", "setting": "CCRF-CEM [9]", "value": 74, "unit": "%"},
      {"measurement": "Activity", "setting": "PBMC [10]", "value": 48, "unit": "%"},
      {"measurement": "Activity", "setting": "PBMC [11]", "value": "Active"},
      {"measurement": "Activity", "setting": "CCRF-CEM [12]", "value": "inactive"}
    ]},
    {"smiles": "Nc1ccn([C@@H]2CS[C@H](COP(=O)(O)OP(=O)(O)OP(=O)(O)O)O2)c(=O)n1", "note": "[LAMIVUDINE TRIPHOSPHATE]", "values": [
      {"measurement": "Drug uptake", "setting": "CCRF-CEM [13]", "value": 5.7, "unit": "pmol"},
      {"measurement": "Drug uptake", "setting": "PBMC [14]", "value": 2.01, "unit": "pmol"}
    ]},
    {"smiles": "Nc1nc(=O)n([C@H]2C=C[C@@H](CO)O2)cc1F", "note": "[DEXELVUCITABINE]", "values": [
      {"measurement": "pEC50", "setting": "[1]", "value": 7.12},
      {"measurement": "EC90", "setting": "[1]", "value": 230, "unit": "nM"},
      {"measurement": "Activity", "setting": "CCRF-CEM [15]", "value": 25, "unit": "%"},
      {"measurement": "Activity", "setting": "PBMC [16]", "value": 46, "unit": "%"},
      {"measurement": "Activity", "setting": "CCRF-CEM [17]", "value": "inactive"},
      {"measurement": "Activity", "setting": "CCRF-CEM [18]", "value": 10, "unit": "%"},
      {"measurement": "Activity", "setting": "CCRF-CEM [19]", "value": 13, "unit": "%"},
      {"measurement": "Activity", "setting": "CCRF-CEM [20]", "value": "inactive"}
    ]}
  ]
}
